Screens from PubChem BioAssay.
This is a sample that favours compounds with a hit; in the whole collection about 1.9% have one here.
M4 ag: human M4 muscarinic receptor agonists, primary screen, CHO-K1 cells, Fluo-8 calcium fluorescence. hit rate 0.14% among 360,000. activation, % at 3 µM. CHO-K1 hM4/Gqi5; vehicle 0%, full acetylcholine response 100%;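 active = activation above the run mean over all test wells plus 3 SD, cut at about 32% in these data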;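 note: peak over basal fluorescence ratio per well then scaled between controls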
Target sequence (P08173 whole entry, looked up): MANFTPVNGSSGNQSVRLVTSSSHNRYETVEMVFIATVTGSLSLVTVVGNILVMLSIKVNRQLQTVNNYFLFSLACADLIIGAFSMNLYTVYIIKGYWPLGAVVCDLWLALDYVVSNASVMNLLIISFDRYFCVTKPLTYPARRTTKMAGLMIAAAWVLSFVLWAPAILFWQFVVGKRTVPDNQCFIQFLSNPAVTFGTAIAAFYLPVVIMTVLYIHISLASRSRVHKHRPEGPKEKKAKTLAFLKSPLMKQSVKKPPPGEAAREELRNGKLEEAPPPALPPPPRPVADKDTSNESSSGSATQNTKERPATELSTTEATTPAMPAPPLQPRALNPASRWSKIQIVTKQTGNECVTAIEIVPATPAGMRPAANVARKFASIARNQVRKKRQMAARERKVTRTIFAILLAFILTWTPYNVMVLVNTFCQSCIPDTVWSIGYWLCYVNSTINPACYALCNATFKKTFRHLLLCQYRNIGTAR
M5 PAM: human M5 muscarinic receptor positive allosteric modulators, primary screen, CHO-K1 cells, Fluo-8 calcium fluorescence. Muscarinic acetylcholine receptor M5 (Homo sapiens), P08912. CHO-K1 hM5, ACh EC20 PAM; 0% = ACh EC20, 100% = ACh EC100. activation, % at 3 µM. hit rate 0.3% among 360,000. AID 624038, 2012;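 active = activation above the run cutoff, the mean activation of all test compounds plus 3 SD, cut at about 18% in these data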
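Test system: CHO-K1 hM5 cells / Doses: single-point, 3 µM nominal / Times: Post-acetylcholine fluorescence recording 140 s / Technique: Fluo-8 calcium fluorescence / Measure: Max/basal fluorescence ratio as % of EC20–EC100 ACh window / Benchmarks: low control EC20 acetylcholine (0%), high control EC100 acetylcholine (100%) / Replicates: one well per compound, no replicates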
CHRM5 agonist: human M5 muscarinic receptor agonists, primary screen, CHO-K1 cells, Fluo-8 calcium fluorescence | Muscarinic acetylcholine receptor M5 (Homo sapiens), P08912 | CHO-K1 hM5 cells; 0% DMSO wells, 100% maximal acetylcholine response | activation, % at 3 µM | hit rate 0.19% among 360,000 | AID 624037, 2012;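 active = activation above the run's mean over test compounds plus 3 SD, cut at about 23% in these data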;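 note: signal is peak over basal fluorescence ratio across the kinetic read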
CHRM4 antagonist: human M4 muscarinic receptor antagonists, primary screen, CHO cells, Fluo-8 calcium fluorescence. Muscarinic acetylcholine receptor M4 (Homo sapiens), P08173. CHO-hM4 cells, ACh EC80. inhibition, % at 3 µM. hit rate 0.73% among 360,000. AID 624125, 2012;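 active = inhibition above its plate's cutoff, the mean inhibition of sample wells plus 3 SD, cut at about 27% in these data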
CHRM5 antagonist: human M5 muscarinic receptor antagonists, primary screen, CHO cells, Fluo-8 calcium fluorescence; Muscarinic acetylcholine receptor M5 (Homo sapiens), P08912; CHO-hM5 cells, ACh EC80; inhibition, % at 3 µM; hit rate 0.59% among 360,000;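 active = inhibition above a per-plate cutoff, the mean of that plate's test compounds plus 3 SD, cut at about 27% in these data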
M4 PAM: human M4 muscarinic receptor positive allosteric modulators, primary screen, CHO-K1 cells, Fluo-8 calcium fluorescence; CHO-K1 hM4/Gqi5, ACh EC20; 0% = ACh EC20, 100% = maximal ACh; activation, % at 3 µM; hit rate 0.4% among 360,000; AID 624126, 2012;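 active = activation above its plate's cutoff, the mean activation of sample wells plus 3 SD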
Of the large screens only hits and unclear results are named; the others gave an inactive call.

O=C1NCCN1CCNS(=O)(=O)c1ccc(F)c(Cl)c1	none
Cc1cc(/C=C2/NC(=O)NC2=O)c(C)n1-c1ccccn1	none
Cc1ccc2c(c1)C(=O)C(=O)N2CCOc1ccccc1	CHRM5 agonist 24
Nc1nc(-c2ccccn2)nc(N)c1Cc1ccccc1F	none
C#CCOCC1CN(C)C(=O)O1 (centres undefined)	none
CCCN(CC(=O)Nc1ccccc1C)C(=O)C1CCN(C(=O)Nc2ccccc2)CC1	M4 PAM 21
O=C(Cc1ccc(NS(=O)(=O)c2ccc(F)cc2)cc1)NCc1cccnc1	none
COc1nc(-c2ccc(C)cc2)ccc1-c1noc(-c2ccco2)n1	M5 PAM 27.9
COc1ccccc1Nc1nc(=O)[nH]nc1C	none
CN(C(=O)c1ccccc1C(=O)OCC(=O)Nc1ccc(OC(F)F)cc1)c1ccccc1	none
CCCCOC(=O)C1CN(c2ccccc2)N=C1C(C)=O (centres undefined)	none
COC(=O)c1ccc(C2SCC(=O)N2Cc2ccccc2)cc1 (centres undefined)	none
O=[N+]([O-])c1ccc(Nc2ccc(Cl)cc2)nc1	CHRM5 antagonist 31
O=C1CC(N2CCN(C/C=C/c3ccccc3)CC2)C(=O)N1CCc1ccccc1 (centres undefined)	none
COCc1cc(C)c2c(N)c(C#N)sc2n1	M4 PAM 34
O=c1c2cccnc2n(-c2ccccc2)n1Cc1ccc(Cl)cc1	M4 PAM 22
CCOC(=O)Cn1nc(C)n(-c2ccc(C(C)(C)C)cc2)c1=O	M5 PAM 21
O=P(CCO)(c1ccccc1)c1ccccc1	none
Cc1ccc(CC(CC(=O)O)C(=O)Nc2ccc(Cl)cc2)cc1 (centres undefined)	none
NCCCCCc1nnc(SC/C=C/c2ccccc2)o1	CHRM4 antagonist 38
Nc1[nH]c(C(=O)c2ccccc2)c(-c2ccccc2C(F)(F)F)c1C(=O)c1cccs1	none
CCC(=O)Nc1cccc2c1C(=O)N(C)C2=O	none
COc1cccc(N2CCN(c3ncnc4c3[nH]c3ccc(F)cc34)CC2C)c1 (centres undefined)	CHRM4 antagonist 85, CHRM5 antagonist 77
N#C/C(=C/c1ccc(N2CCCCC2)o1)C(=O)Nc1ccc(Cl)cc1	M4 ag 170.3, CHRM5 agonist 56.0, CHRM4 antagonist 44.7, CHRM5 antagonist 54.7
O=C(CN(Cc1ccco1)C(=O)c1cc(=O)[nH]c2ccccc12)Nc1ccccc1C(F)(F)F	none
CC(=O)Nc1ccc(S(=O)(=O)n2cnc(C)c2)cc1	none
C[N+](C)(C)c1ccc(/C=N/Nc2nc(Cl)c(C#N)c(Cl)c2Cl)cc1	CHRM5 agonist 32
O=C(CC[C@H]1O[C@@H](n2cnc3c(NC(=O)c4ccccc4)ncnc32)[C@H](O)[C@@H]1O)NCC1CCCO1 (some centres undefined)	M4 PAM 20
O=C1CCCc2c1nc(-c1ccc([N+](=O)[O-])cc1)n2O	none
O=C(Nc1ccccc1C(=O)O)c1cc(S(=O)(=O)N2CCOCC2)c(Br)s1	M5 PAM 18, M4 PAM 16
CCN(CC)c1ccc2cc(-c3nc4ccccc4n3C)c(=O)oc2c1	none
O=C(NC1CC1)C1=C[C@@H](c2csc3ccccc23)C[C@@H](OCCCCO)O1	none
O=C(C1=C[C@@H](c2ccc(C(F)(F)F)cc2)C[C@@H](OCCCCO)O1)N1CCN(Cc2ccc3c(c2)OCO3)CC1	none
Nc1nc(-c2ccccn2)nc(N)c1Cc1c(F)cccc1Cl	M5 PAM 19
CCN(CC)S(=O)(=O)c1ccc(Cl)c(C(=O)Nc2ccc(Cl)cc2[N+](=O)[O-])c1	CHRM5 antagonist 30
CSc1ccc2c(c1)C(N1CCN(C)CC1)Cc1ccccc1S2 (centres undefined)	CHRM4 antagonist 55, CHRM5 antagonist 70
COc1ccccc1N(C)S(=O)(=O)c1ccc(C(=O)OCC(=O)NCc2cccs2)cc1	none
CSc1ccccc1CNc1nc(NCC2CC2)nc2ccsc12	CHRM5 antagonist 30
CCC(C)(C)NC(=O)COc1ccc(OCc2ccccc2)cc1	none
COc1cccc(N2CCN(CC(=O)Nc3ccc(-n4cnnn4)cc3)CC2)c1	none
Cc1cc(C)c2sc(NNC(=O)C3COc4ccccc4O3)nc2c1 (centres undefined)	M4 PAM 16
Cc1ncc(CN2CCCC(C(=O)Nc3ccc(-c4cccc(F)c4)cc3)C2)n1C (centres undefined)	CHRM4 antagonist 33
NCCc1nnc(SCc2c(Cl)cccc2Cl)o1	none
Cc1ccccc1C(=O)N1CCC(C(=O)OCC(=O)Nc2cccc([N+](=O)[O-])c2C)CC1	none
COc1ccccc1C(=O)COC(=O)Cc1ccccc1F	none
Cc1c(CCC(=O)O)c(=O)oc2cc3occ(-c4ccc(F)cc4)c3cc12	M5 PAM 35.5, CHRM5 antagonist 37.5
O=C(N/N=C/c1ccc(-c2ccc(Cl)c(C(=O)O)c2)o1)c1cc2c(ccc3ccccc32)o1	CHRM4 antagonist 27
Cc1ccc(N(NC(=O)C(O)(c2ccccc2)c2ccccc2)C(=O)CCl)cc1	none
CCc1ccc(OCC(=O)Nc2ccc(-c3cc4ccccc4oc3=O)c(OC)c2)cc1	CHRM5 antagonist 31
CCC1(c2ccc(OC)cc2)NC(=O)N(CC(=O)N2CCc3ccccc32)C1=O (centres undefined)	CHRM5 agonist 39
CCn1cc([N+](=O)[O-])c(C(=O)N2CCCCCC2)n1	none
CCc1ccc2oc(=O)cc(CN3CCN(Cc4ccccc4)CC3)c2c1	CHRM4 antagonist 65.0
CCOc1ccc(CN(C)C(=O)CNC(=O)c2ccc(Br)o2)cc1OC	none
Cc1c(NC(=O)Nc2cc(Cl)ccc2Cl)c(=O)n(-c2ccccc2)n1C	CHRM5 antagonist 29
O=S(=O)(/N=S1/CC=CCN1S(=O)(=O)c1ccccc1)c1ccccc1 (centres undefined)	CHRM5 agonist 25.6
COc1ccccc1-n1cnc2cc(NCc3ccccn3)ccc21	CHRM4 antagonist 42
C[N+]1(CC(O)c2ccccc2)CCCCCC1 (centres undefined)	none
O=C(COc1ccccc1F)N1N=C(c2cccs2)CC1c1ccco1 (centres undefined)	none
CC(=O)Nc1cccc(NC(=O)c2cc(-c3cccnc3)nc3ccc(Br)cc23)c1	CHRM4 antagonist 31.4
